Key:
Leishmania major = experiment: Growth inhibition against Leishmania major promastigotes in culture; type: functional, organism-based; settings: read-out: Log 1/EC50 (converted)
Method in brief: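 Seeded at 5 × 10⁶ cells/mL with four to six inhibitor concentrations spanning the I50. Coulter-counted daily for 5 days or until out of log phase. EC50 = concentration halving growth rate versus drug-free medium, from log dose vs percent growth plot.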

[1] = molecular target: Bifunctional dihydrofolate reductase-thymidylate synthase (Leishmania major, UniProt P07382); experiment: Inhibition of dihydrofolate reductase (DHFR) from Leishmania major; settings: read-out: Log 1/Ki (converted)
Bifunctional dihydrofolate reductase-thymidylate synthase, sequence (P07382 whole entry): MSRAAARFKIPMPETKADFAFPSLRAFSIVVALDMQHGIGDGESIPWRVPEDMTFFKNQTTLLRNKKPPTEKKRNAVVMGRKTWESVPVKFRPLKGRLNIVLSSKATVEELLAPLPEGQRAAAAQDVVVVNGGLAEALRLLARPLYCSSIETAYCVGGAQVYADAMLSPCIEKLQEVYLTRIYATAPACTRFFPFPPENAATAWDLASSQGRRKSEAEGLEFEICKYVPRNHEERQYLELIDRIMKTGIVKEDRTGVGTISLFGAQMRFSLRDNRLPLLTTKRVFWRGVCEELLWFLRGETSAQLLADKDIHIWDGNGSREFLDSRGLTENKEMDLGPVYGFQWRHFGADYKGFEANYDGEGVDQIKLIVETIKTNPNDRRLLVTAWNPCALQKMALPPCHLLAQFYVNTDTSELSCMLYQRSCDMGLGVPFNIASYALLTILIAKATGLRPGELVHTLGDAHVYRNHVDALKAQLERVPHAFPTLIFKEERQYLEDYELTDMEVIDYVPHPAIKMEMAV

Row | SMILES | EC50 (Leishmania major) | Ki [1]
1 | Cc1cccc(OCc2cccc(N3C(N)=NC(N)=NC3(C)C)c2)c1 | 219000 nM | 427 nM
2 | CCCCCCCCCCCOc1cccc(N2C(N)=NC(N)=NC2(C)C)c1 | – | 977 nM
3 | CC1(C)N=C(N)N=C(N)N1c1cccc(CSc2ccccc2)c1 | – | 407 nM
4 | CC1(C)N=C(N)N=C(N)N1c1cccc(O)c1 | – | 53700 nM
5 | CC1(C)N=C(N)N=C(N)N1c1cccc(Cl)c1 | – | 1200 nM
6 | CC1(C)N=C(N)N=C(N)N1c1cccc(CNc2ccc(Cl)cc2)c1 | 263000 nM | 661 nM
7 | CC1(C)N=C(N)N=C(N)N1c1cccc(CNc2cc(C(N)=O)cc(C(N)=O)c2)c1 | 501000 nM | 513 nM
8 | CC1(C)N=C(N)N=C(N)N1c1cccc(SCc2ccc(Cl)cc2)c1 | 60300 nM | 110 nM
9 | CC1(C)N=C(N)N=C(N)N1c1cccc(COc2cccc(-c3ccccc3)c2)c1 | 22900 nM | 17 nM
10 | CCCCCCCCCc1cccc(N2C(N)=NC(N)=NC2(C)C)c1 | 8510 nM | 20.9 nM
11 | CC1(C)N=C(N)N=C(N)N1c1cccc(COc2cccc(Cl)c2)c1 | – | 224 nM
12 | CC(C)c1cccc(OCc2cccc(N3C(N)=NC(N)=NC3(C)C)c2)c1 | 57500 nM | 174 nM
13 | CC1(C)N=C(N)N=C(N)N1c1cccc(OCc2ccccc2)c1 | – | 1910 nM
14 | CCc1cccc(OCc2cccc(N3C(N)=NC(N)=NC3(C)C)c2)c1 | – | 126 nM
15 | CC1(C)N=C(N)N=C(N)N1c1cccc(C#N)c1 | – | 6030 nM
16 | CC1(C)N=C(N)N=C(N)N1c1cccc(OCCCCOc2cccc(C(F)(F)F)c2)c1 | – | 75.9 nM
17 | CN(Cc1cnc2nc(N)nc(N)c2n1)c1ccc(C(=O)N[C@@H](CCC(=O)O)C(=O)O)cc1 [METHOTREXATE] | 1000 nM | –
18 | CC1(C)N=C(N)N=C(N)N1c1cccc(CNc2ccc(S(N)(=O)=O)cc2)c1 | – | 759 nM
19 | CCOC(=O)c1cccc(N2C(N)=NC(N)=NC2(C)C)c1 | – | 112000 nM
20 | CCCCCCCCCCCCCCOc1cccc(N2C(N)=NC(N)=NC2(C)C)c1 | – | 5890 nM
21 | CC(C)(C)c1cccc(N2C(N)=NC(N)=NC2(C)C)c1 | – | 5750 nM
22 | COc1cccc(N2C(N)=NC(N)=NC2(C)C)c1 | – | 22900 nM
23 | CCCCCc1ccc(OCc2cccc(N3C(N)=NC(N)=NC3(C)C)c2)cc1 | – | 339 nM

Row | SMILES | EC50 (Leishmania major) | Ki [1]
24 | CC1(C)N=C(N)N=C(N)N1c1cccc(COc2cccc(CO)c2)c1 | – | 646 nM
25 | CC1(C)N=C(N)N=C(N)N1c1cccc(COc2cc(Cl)c(Cl)cc2Cl)c1 | 25100 nM | 69.2 nM
26 | CC1(C)N=C(N)N=C(N)N1c1cccc(C(F)(F)F)c1 | – | 2190 nM
27 | CC1(C)N=C(N)N=C(N)N1c1cccc(SCc2ccccc2)c1 | – | 224 nM
28 | CC(=O)Nc1cccc(OCc2cccc(N3C(N)=NC(N)=NC3(C)C)c2)c1 | – | 75.9 nM
29 | COc1cccc(OCc2cccc(N3C(N)=NC(N)=NC3(C)C)c2)c1 | 309000 nM | 151 nM
30 | CC1(C)N=C(N)N=C(N)N1c1cccc(OCC23CC4CC(CC(C4)C2)C3)c1 | – | 3090 nM
31 | CC1(C)N=C(N)N=C(N)N1c1cccc(C(O)c2ccccc2)c1 (stereo not drawn) | – | 42700 nM
32 | CCCCCCCCCCCCc1cccc(N2C(N)=NC(N)=NC2(C)C)c1 | 7940 nM | 72.4 nM
33 | CCCCCCOc1cccc(N2C(N)=NC(N)=NC2(C)C)c1 | – | 3980 nM
34 | CC1(C)N=C(N)N=C(N)N1c1cccc(OCCOc2cccc(C(F)(F)F)c2)c1 | 126000 nM | 251 nM
35 | CC1(C)N=C(N)N=C(N)N1c1cccc([N+](=O)[O-])c1 | – | 10000 nM
36 | CC1(C)N=C(N)N=C(N)N1c1cccc(S(N)(=O)=O)c1 | – | 363000 nM
37 | CC1(C)N=C(N)N=C(N)N1c1cccc(COc2cccc(NC(N)=O)c2)c1 | – | 91.2 nM
38 | CC(=O)c1cccc(N2C(N)=NC(N)=NC2(C)C)c1 | – | 39800 nM
39 | CC1(C)N=C(N)N=C(N)N1c1ccccc1 | – | 12600 nM
40 | CCc1cccc(N2C(N)=NC(N)=NC2(C)C)c1 | – | 1950 nM
41 | CC1(C)N=C(N)N=C(N)N1c1cccc(COc2cccc3ccccc23)c1 | 51300 nM | 39.8 nM
42 | CCOc1cccc(N2C(N)=NC(N)=NC2(C)C)c1 | – | 38000 nM
43 | CC1(C)N=C(N)N=C(N)N1c1cccc(COc2cccc(C#N)c2)c1 | – | 178 nM
44 | CCCCCCCCCOc1cccc(N2C(N)=NC(N)=NC2(C)C)c1 | – | 302 nM
45 | CC1(C)N=C(N)N=C(N)N1c1cccc(C(N)=O)c1 | – | 117000 nM
46 | CC1(C)N=C(N)N=C(N)N1c1cccc(C[Se]c2ccccc2)c1 | – | 275 nM
